From ChEMBL document CHEMBL1759860, “Synthesis and biological evaluation of 5-membered spiro heterocycle-benzopyran derivatives against myocardial ischemia” (2011)
Calls of active or inactive are those of the source. No cut-off for these calls is given here.

Experiments:
[1] = system: H9c2; test: Anti-ischemic activity against ischemia/reperfusion-induced rat H9c2 cell death assessed as cell viability at 10 uM (Rbv = 63 +/- 2%); format: functional; conditions: read-out: Activity
[2] = system: H9c2; test: Anti-ischemic activity against ischemia/reperfusion-induced rat H9c2 cell death assessed as cell viability at 10 uM in presence of mito-KATP channel blocker 5-hydroxydecanoic acid; format: functional, cell-based
[3] = system: Rattus norvegicus; test: Anti-ischemic activity against Langendorff perfused Wistar rat heart assessed as recovery of post-ischemic inotropic functionality measured during whole reperfusion period at 40 mg/kg, ip relative to control; format: functional, organism-based; design: dose 40 mg/kg; conditions: Wister
Method in brief: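 Rats pre-treated with test agent 40 mg/kg before heart isolation. Langendorff-perfused hearts underwent ischemia then reperfusion. Rate-pressure product (RPP) was recorded over the reperfusion period and expressed as % of pre-ischemic RPP.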

[4] = system: Rattus norvegicus; test: Anti-ischemic activity against in Langendorff perfused Wistar rat heart assessed as reduction in ischemia-induced left ventricular tissue injury at 40 mg/kg, ip by morphological analysis; format: functional, organism-based; design: dose 40 mg/kg; conditions: Wister
Method in brief: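 Hearts came from rats pre-treated at 40 mg/kg and underwent ischemia/reperfusion in Langendorff perfusion. Left ventricles were analysed morphologically for injured tissue. Infarct size was expressed as % of left ventricular area (Ai/ALV%).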

[5] = system: H9c2; test: Anti-ischemic activity against ischemia/reperfusion-induced rat H9c2 cell death assessed as cell viability at 100 uM in presence of mito-KATP channel blocker 5-hydroxydecanoic acid; format: functional, cell-based
[6] = system: H9c2; test: Anti-ischemic activity against ischemia/reperfusion-induced rat H9c2 cell death assessed as cell viability at 100 uM (Rbv = 63 +/- 2%); format: functional; conditions: read-out: Activity

## CC(=O)Nc1ccc(CN2CC3(CC(C)(C)Oc4ccccc43)OCC2=O)cc1 (stereo not given)
[1]
  viability at 10 µM: 99%
[2]
  Activity: inactive
[3]
  Activity: Active
[4]
  Activity: Active

## CC(=O)Nc1ccc(CN2CC3(CC(C)(C)Oc4ccc(Br)cc43)OC2=O)cc1 (racemic)
[1]
  viability at 10 µM: 81%

## CC(=O)Nc1ccc(CN2C(=N)C3(CC(C)(C)Oc4ccc(Br)cc43)OC2=O)cc1 (racemic)
[1]
  viability at 10 µM: 76%

## CC(=O)Nc1ccc(CN2C(=N)C3(CC(C)(C)Oc4ccccc43)OC2=O)cc1 (racemic)
[1]
  viability at 10 µM: 68%

## CC1(C)CC2(CN(Cc3ccc(NS(C)(=O)=O)cc3)C(=O)O2)c2ccccc2O1 (racemic)
[1]
  viability at 10 µM: 84%

## CC1(C)CC2(OC(=O)N(Cc3ccc(NS(C)(=O)=O)cc3)C2=N)c2cc(Br)ccc2O1 (racemic)
[1]
  viability at 10 µM: 78%

## CC(=O)Nc1ccc(CN2CC3(CC(C)(C)Oc4ccccc43)OC2=O)cc1 (racemic)
[1]
  viability at 10 µM: 92%
[2]
  Activity: inactive
[3]
  Activity: Active
[4]
  Activity: Active

## CC1=Nc2ccc(Cl)cc2S(=O)(=O)N1 [DIAZOXIDE]
[5]
  Activity: inactive
[6]
  viability at 100 µM: 103%
